ChEMBL document CHEMBL5705892, “MK-2206, an allosteric Akt inhibitor, enhances antitumor efficacy by standard chemotherapeutic agents or molecular targeted drugs in vitro and in vivo” (Mol Cancer Ther, 2010)

How the values were obtained:
[1] = tested on: A2780; assay: Synergistic antiproliferative activity against human A2780 cells assessed as combination index at ED50 measured after 72 hrs in presence of doxorubicin by celltiter-glo assay; assay type: functional
In short: (§1)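 Cells were seeded at 2–3 × 10³ per well in RPMI 1640 with 10% FBS. At 24 h, MK-2206 and the partner drug were added simultaneously at constant concentration ratios spanning each agent's IC₅₀, for 72 h. Growth was read as cellular ATP by CellTiter-Glo. CI was taken from median-effect plots of each agent alone and in combination (Chou–Talalay), at ED₅₀, ED₇₅ and ED₉₀.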

[2] = tested on: HCC70; assay: Synergistic antiproliferative activity against human HCC70 cells assessed as combination index at ED90 treated 24 hrs prior to lapatinib and measured after 72 hrs by celltiter-glo assay; assay type: functional; details: time 96 hrs
[3] = tested on: A2780; assay: Cell cycle arrest in human A2780 cells assessed as increase in accumulation of cells at sub-G1 phase measured after 72 hrs in presence of gemcitabine by propidium iodide staining based flow cytometry; assay type: functional
[4] = tested on: NCI-H1299; assay: Synergistic antiproliferative activity against human NCI-H1299 cells assessed as combination index at ED50 measured after 72 hrs in presence of erlotinib by celltiter-glo assay; assay type: functional
[5] = tested on: HCC70; assay: Synergistic antiproliferative activity against human HCC70 cells assessed as combination index at ED50 measured after 96 hrs in presence of lapatinib by celltiter-glo assay; assay type: functional
[6] = tested on: A2780; assay: Synergistic antiproliferative activity against human A2780 cells assessed as combination index at ED90 measured after 72 hrs in presence of carboplatin by celltiter-glo assay; assay type: functional; in short: as §1
[7] = tested on: SK-BR-3; assay: Synergistic antiproliferative activity against lapatinib pretreated human SK-BR-3 cells assessed as combination index at ED50 measured after 72 hrs by celltiter-glo assay; assay type: functional
[8] = Toxicity in human HCC70 cells xenografted CB17/icr SCID mouse assessed as body weight loss at 120 mg/kg, po administered 3 times per week for 3 weeks starting 2 hrs post-lapatinib treatment and measured during compound dosing; assay type: organism-based; details: in vivo, 504 h
In short: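 HCC70 cells in 50% Matrigel/PBS injected s.c. into flank of female C.B-17/ICR-scid mice; dosing began after 3 wk, groups randomized at mean tumour 0.2 cm³ (n = 5). Lapatinib 100 mg/kg p.o. in distilled water, 5 d/wk for 3 wk; MK-2206 in 30% Captisol p.o. 3×/wk for 3 wk, given 2 h after lapatinib. Body weight and physical signs monitored throughout.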

[9] = tested on: NCI-H441; assay: Synergistic antiproliferative activity against human NCI-H441 cells assessed as combination index at ED25 to ED90 measured after 72 hrs in presence of gemcitabine by celltiter-glo assay; assay type: functional
[10] = tested on: A2780; assay: Cell cycle arrest in human A2780 cells assessed as increase in accumulation of cells at sub-G1 phase measured after 72 hrs in presence of 5-FU by propidium iodide staining based flow cytometry; assay type: functional
[11] = tested on: HCC70; assay: Antiproliferative activity against human HCC70 cells assessed as reduction in cell proliferation measured after 72 hrs by celltiter-glo assay; assay type: functional, cell-based; details: HCC70, 72 h
In short: (§2)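 Cells in RPMI 1640 with 10% heat-inactivated FBS at 37°C and 5% CO₂ were seeded at 2 to 3 × 10³ per well. […] Growth was read as cellular ATP by CellTiter-Glo.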

[12] = tested on: NCI-H661; assay: Synergistic antiproliferative activity against human NCI-H661 cells assessed as combination index at ED25 to ED90 measured after 72 hrs in presence of carboplatin by celltiter-glo assay; assay type: functional
[13] = tested on: MDA-MB-231; assay: Synergistic antiproliferative activity against human MDA-MB-231 cells assessed as combination index at ED75 measured after 72 hrs in presence of docetaxel by celltiter-glo assay; assay type: functional
In short: (§3)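 Cells grown in RPMI 1640 with 10% heat-inactivated FBS at 37°C, 5% CO₂. Seeded at 2 to 3 × 10³ per well; drugs added 24 h later. […] Viability read as cellular ATP by CellTiter-Glo. CI calculated by Chou–Talalay from median-effect plots at ED50, ED75 and ED90.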

[14] = tested on: MDA-MB-468; assay: Synergistic antiproliferative activity against human MDA-MB-468 cells assessed as combination index at ED75 measured after 72 hrs in presence of docetaxel by celltiter-glo assay; assay type: functional; in short: as §3
[15] = tested on: NCI-H460; assay: Synergistic antiproliferative activity against human NCI-H460 cells assessed as combination index at ED90 measured after 72 hrs in presence of erlotinib by celltiter-glo assay; assay type: functional
[16] = In vivo inhibition of AKT phosphorylation at S473 residue in human NCI-H292 cells xenografted mouse at 120 mg/kg, po administered as single dose 2 hrs post-erlotinib treatment measured after 12 hrs by Western blot analysis relative to control; assay type: functional
[17] = tested on: HCC1954; assay: Synergistic antiproliferative activity against lapatinib pretreated human HCC1954 cells assessed as combination index at ED90 measured after 72 hrs by celltiter-glo assay; assay type: functional
[18] = tested on: NCI-N87; assay: Synergistic antiproliferative activity against human NCI-N87 cells assessed as combination index at ED50 treated 24 hrs prior to lapatinib and measured after 72 hrs by celltiter-glo assay; assay type: functional; details: time 96 hrs
[19] = tested on: NCI-H460; assay: Synergistic antiproliferative activity against human NCI-H460 cells assessed as combination index at ED50 measured after 72 hrs in presence of gemcitabine by celltiter-glo assay; assay type: functional
[20] = tested on: A2780; assay: Synergistic antiproliferative activity against human A2780 cells assessed as combination index at ED75 measured after 72 hrs in presence of 5-FU by celltiter-glo assay; assay type: functional; in short: as §1
[21] = tested on: HCC1954; assay: Synergistic antiproliferative activity against human HCC1954 cells assessed as combination index at ED75 measured after 72 hrs in presence of lapatinib by celltiter-glo assay; assay type: functional; in short: as §3
[22] = tested on: Calu-6; assay: Antiproliferative activity against human Calu-6 cells assessed as reduction in cell proliferation measured after 72 hrs by celltiter-glo assay; assay type: functional, cell-based; details: Calu-6, 72 h; in short: as §2
[23] = tested on: HCC70; assay: Synergistic antiproliferative activity against human HCC70 cells assessed as combination index at ED75 measured after 72 hrs in presence of docetaxel by celltiter-glo assay; assay type: functional; in short: as §3
[24] = tested on: A2780; assay: Synergistic antiproliferative activity against human A2780 cells assessed as combination index at ED75 measured after 72 hrs in presence of camptothecin by celltiter-glo assay; assay type: functional; in short: as §1
[25] = Toxicity in human NCI-H460 cells xenografted CD1 nude mouse assessed as body weight loss at 120 mg/kg, po administered 3 times per week for 2 weeks measured on day 14 to 16; assay type: organism-based; details: in vivo, 336 h, time 14-16 day
In short: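 NCI-H460 cells in 50% Matrigel/PBS injected s.c. into flank of CD1-nude mice; randomized at mean tumour 0.2 cm³ (n = 5). MK-2206 in 30% Captisol, 120 mg/kg p.o. days 0, 2, 4, 7, 9, 11. Carboplatin 50 mg/kg i.v. in saline days 0 and 7 (from day 12 after implant), or gemcitabine 100 mg/kg i.v. in saline days 0 and 7 (from day 8). Body weight monitored.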

[26] = tested on: SK-OV-3; assay: Synergistic antiproliferative activity against human SK-OV-3 cells assessed as combination index at ED75 measured after 72 hrs in presence of lapatinib by celltiter-glo assay; assay type: functional
[27] = tested on: NCI-H358; assay: Synergistic antiproliferative activity against human NCI-H358 cells assessed as combination index at ED50 measured after 72 hrs in presence of erlotinib by celltiter-glo assay; assay type: functional

Cl.NC1(c2ccc(-c3nc4ccn5c(=O)[nH]nc5c4cc3-c3ccccc3)cc2)CCC1
CI50 [1]: 0.7 | CI90 [2]: 0.18 | Activity [3]: Dose-Dependent Effect | CI50 [4]: 0.28 | CI50 [5]: 0.18 | CI90 [6]: 0.38 | CI50 [7]: 0.18 | Activity [8]: Non-Toxic | CI [9]: 0.37 | Activity [10]: Dose-Dependent Effect | IC50 [11]: 0.3 µM | CI [12]: 0.37 | CI75 [13]: 0.7 | CI75 [14]: 0.8 | CI90 [15]: 0.17 | inhibition in vivo at 120 mg/kg [16]: 79.9% | CI90 [17]: 0.18 | CI50 [18]: 0.18 | CI50 [19]: 0.33 | CI75 [20]: 0.54 | CI75 [21]: 0.13 | IC50 [22]: 28.6 µM | CI75 [23]: 0.7 | CI75 [24]: 0.4 | Activity [25]: Non-Toxic | CI75 [26]: 0.13 | CI50 [27]: 0.44
